The species named for one assay is Bos taurus. Kind of assay: Displacement of [3H]flumazenil from benzodiazepine receptor in bovine brain membranes at 10 uM. The class given is cell membranes. The gist of the method: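 Bovine cerebral cortex membranes, freeze-thawed once and washed in 50 mM Tris-citrate pH 7.4, used for competition against [3H]flumazenil. Test compound at a fixed 10 µM; read-out is % inhibition of specific binding, as mean of three determinations run in triplicate.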
Background: Loss of bound radioactivity is the signal in a displacement assay; it reports binding, not function.

The nature of assay [1]: Displacement of [3H]flumazenil from benzodiazepine receptor in bovine brain membranes. In kind it is cell membranes, Bos taurus.
Assay [2] concerns the target GABA-A receptor; alpha-1/beta-2/gamma-2 (Rattus norvegicus) (UniProt P18508+P62813+P63138). Briefly: Agonist activity at rat GABAA alpha-1-beta-2-gamma-2 expressed in HEK293 cells assessed as chloride influx. The class given is functional, cell-based.
For assay [3], the target named is GABA-A receptor; alpha-1/beta-2/gamma-2 (Rattus norvegicus, UniProt P18508+P62813+P63138). Kind of assay: Displacement of [3H]flumazenil from rat GABAA alpha-1-beta-2-gamma-2 expressed in HEK293 cells. In kind it is cell-based. The gist of the method: (§1)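 Crude membranes from HEK293 cells stably expressing rat GABAA subtypes, cells grown in DMEM/F-12 with 10% FBS at 37 °C, 5% CO2. Homogenized in 10 mM potassium phosphate pH 7.4, spun at 48 000g for 30 min at 4 °C, washed twice, resuspended with 100 mM KCl. [3H]flumazenil displacement; Ki as mean ± SEM of three determinations in triplicate.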

The target of assay [4] is GABA A receptor alpha-2/beta-2/gamma-2 (Rattus norvegicus) (UniProt P18508+P23576+P63138). Briefly: Displacement of [3H]flumazenil from rat GABAA alpha-2-beta-2-gamma-2 expressed in HEK293 cells at 10 uM. The class given is cell-based. The gist of the method: (§2)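 [3H]flumazenil competition in membranes of HEK293 cells stably expressing rat GABAA subtypes, prepared in 10 mM potassium phosphate pH 7.4 (48 000g, 4 °C, two washes, final buffer with 100 mM KCl). Single test concentration of 10 µM; % inhibition of specific binding, mean ± SEM of three determinations in triplicate.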

Assay [5] has as its target GABA A receptor alpha-5/beta-3/gamma-2 (Rattus norvegicus) (UniProt P18508+P19969+P63079). Kind of assay: Displacement of [3H]flumazenil from rat GABAA alpha-5-beta-3-gamma-2 expressed in HEK293 cells at 10 uM. The class given is cell-based. Summed up:
as §2

In assay [6] the target is GABA A receptor alpha-2/beta-2/gamma-2 (Rattus norvegicus, UniProt P18508+P23576+P63138). Briefly: Displacement of [3H]flumazenil from rat GABAA alpha-2-beta-2-gamma-2 expressed in HEK293 cells. The class given is cell-based. The gist of the method:
as §1

Assay [7] concerns the target GABA A receptor alpha-5/beta-3/gamma-2 (Rattus norvegicus, UniProt P18508+P19969+P63079). Briefly: Displacement of [3H]flumazenil from rat GABAA alpha-5-beta-3-gamma-2 expressed in HEK293 cells. In kind it is cell-based. The gist of the method:
as §1

A further assay has as its system Mus musculus. Kind of assay: Decrease in spontaneous motor activity in Balb/C mouse at 10 mg/kg, ip. The class given is functional, organism-based. The arrangement: dose 10 mg/kg.

Calls of active or inactive are those of the source. The calls are words filed in the database; no cut-off is given here.

Chain of GABA A receptor alpha-5/beta-3/gamma-2 (P18508 whole entry): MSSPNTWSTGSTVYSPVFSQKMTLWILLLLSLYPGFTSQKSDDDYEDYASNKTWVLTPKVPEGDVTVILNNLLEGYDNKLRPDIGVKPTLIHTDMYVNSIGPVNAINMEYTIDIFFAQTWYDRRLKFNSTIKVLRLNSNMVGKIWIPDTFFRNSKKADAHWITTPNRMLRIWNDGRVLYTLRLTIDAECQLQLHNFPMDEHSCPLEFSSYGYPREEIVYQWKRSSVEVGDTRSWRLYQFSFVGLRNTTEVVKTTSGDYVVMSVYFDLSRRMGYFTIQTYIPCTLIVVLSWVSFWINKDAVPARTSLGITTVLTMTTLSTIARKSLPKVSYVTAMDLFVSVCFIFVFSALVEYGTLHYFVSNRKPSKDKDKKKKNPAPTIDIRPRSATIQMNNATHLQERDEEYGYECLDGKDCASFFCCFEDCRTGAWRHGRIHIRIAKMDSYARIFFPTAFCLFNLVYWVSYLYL
Chain of GABA A receptor alpha-5/beta-3/gamma-2 (P19969 whole entry): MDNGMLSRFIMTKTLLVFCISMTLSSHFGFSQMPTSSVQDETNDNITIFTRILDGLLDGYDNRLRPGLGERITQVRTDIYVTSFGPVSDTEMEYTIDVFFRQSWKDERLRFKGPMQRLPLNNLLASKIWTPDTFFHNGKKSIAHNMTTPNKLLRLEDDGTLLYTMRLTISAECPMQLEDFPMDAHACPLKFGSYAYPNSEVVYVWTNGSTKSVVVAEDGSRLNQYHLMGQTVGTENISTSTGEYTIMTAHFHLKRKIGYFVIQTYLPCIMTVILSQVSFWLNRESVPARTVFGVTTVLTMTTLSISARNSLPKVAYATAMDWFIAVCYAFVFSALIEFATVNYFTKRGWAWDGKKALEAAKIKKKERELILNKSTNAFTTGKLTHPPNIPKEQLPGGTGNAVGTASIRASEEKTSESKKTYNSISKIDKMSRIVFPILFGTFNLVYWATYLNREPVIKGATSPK
Chain of GABA A receptor alpha-5/beta-3/gamma-2 (P63079 whole entry): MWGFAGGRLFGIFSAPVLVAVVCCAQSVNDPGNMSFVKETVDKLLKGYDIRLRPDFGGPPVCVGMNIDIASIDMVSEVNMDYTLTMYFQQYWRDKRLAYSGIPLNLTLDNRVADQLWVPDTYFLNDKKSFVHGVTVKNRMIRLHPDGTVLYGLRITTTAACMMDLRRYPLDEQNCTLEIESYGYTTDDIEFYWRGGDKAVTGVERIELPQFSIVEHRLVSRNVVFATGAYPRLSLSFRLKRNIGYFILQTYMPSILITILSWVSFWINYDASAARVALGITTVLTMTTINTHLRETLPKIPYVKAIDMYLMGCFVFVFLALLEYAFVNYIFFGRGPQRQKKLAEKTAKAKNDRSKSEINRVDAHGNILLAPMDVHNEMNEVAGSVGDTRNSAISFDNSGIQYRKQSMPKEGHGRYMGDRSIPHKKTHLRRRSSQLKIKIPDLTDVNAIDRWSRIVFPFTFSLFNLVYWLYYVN
Chain of GABA-A receptor; alpha-1/beta-2/gamma-2 (P18508 whole entry): as the sequence (P18508 whole entry) above
Chain of GABA-A receptor; alpha-1/beta-2/gamma-2 (P62813 whole entry): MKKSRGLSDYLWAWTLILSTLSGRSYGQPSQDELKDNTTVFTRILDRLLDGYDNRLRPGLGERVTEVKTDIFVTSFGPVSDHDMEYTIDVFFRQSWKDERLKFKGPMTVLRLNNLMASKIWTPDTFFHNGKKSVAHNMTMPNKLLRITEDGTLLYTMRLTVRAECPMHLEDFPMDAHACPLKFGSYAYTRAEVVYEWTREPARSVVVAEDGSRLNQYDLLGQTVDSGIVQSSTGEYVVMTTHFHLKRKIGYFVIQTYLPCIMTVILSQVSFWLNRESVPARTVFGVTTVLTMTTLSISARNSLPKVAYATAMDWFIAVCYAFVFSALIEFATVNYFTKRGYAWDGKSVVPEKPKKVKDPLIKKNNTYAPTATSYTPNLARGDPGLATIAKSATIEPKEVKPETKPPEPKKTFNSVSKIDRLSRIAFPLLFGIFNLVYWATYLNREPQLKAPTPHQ
Chain of GABA-A receptor; alpha-1/beta-2/gamma-2 (P63138 whole entry): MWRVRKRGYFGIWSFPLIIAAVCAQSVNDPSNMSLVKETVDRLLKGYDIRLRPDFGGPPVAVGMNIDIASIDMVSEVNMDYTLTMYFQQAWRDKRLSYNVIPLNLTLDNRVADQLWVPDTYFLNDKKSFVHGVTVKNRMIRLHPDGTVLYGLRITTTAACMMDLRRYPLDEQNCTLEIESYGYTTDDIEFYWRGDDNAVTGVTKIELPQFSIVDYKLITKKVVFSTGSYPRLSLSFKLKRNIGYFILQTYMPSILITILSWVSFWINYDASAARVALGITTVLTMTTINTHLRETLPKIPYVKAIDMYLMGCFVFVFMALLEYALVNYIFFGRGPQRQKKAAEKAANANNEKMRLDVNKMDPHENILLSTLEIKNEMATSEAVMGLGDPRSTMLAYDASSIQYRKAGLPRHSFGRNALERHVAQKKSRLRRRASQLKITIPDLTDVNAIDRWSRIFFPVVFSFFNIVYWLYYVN
Chain of GABA A receptor alpha-2/beta-2/gamma-2 (P18508 whole entry): as the sequence (P18508 whole entry) above
Chain of GABA A receptor alpha-2/beta-2/gamma-2 (P23576 whole entry): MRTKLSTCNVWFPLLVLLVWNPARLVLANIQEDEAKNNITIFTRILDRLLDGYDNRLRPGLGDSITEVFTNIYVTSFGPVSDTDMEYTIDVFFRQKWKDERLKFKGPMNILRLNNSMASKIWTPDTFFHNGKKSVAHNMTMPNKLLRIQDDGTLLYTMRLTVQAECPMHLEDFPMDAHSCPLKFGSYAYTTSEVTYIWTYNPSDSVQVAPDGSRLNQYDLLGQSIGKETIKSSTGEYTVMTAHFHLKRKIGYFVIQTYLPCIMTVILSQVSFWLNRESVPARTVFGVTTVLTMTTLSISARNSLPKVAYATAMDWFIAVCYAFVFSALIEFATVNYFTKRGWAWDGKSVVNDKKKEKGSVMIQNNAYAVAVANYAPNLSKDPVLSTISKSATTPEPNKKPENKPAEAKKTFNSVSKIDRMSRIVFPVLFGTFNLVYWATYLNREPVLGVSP
Chain of GABA A receptor alpha-2/beta-2/gamma-2 (P63138 whole entry): as the sequence (P63138 whole entry) above

The inhibition is the percentage by which the read-out fell short of the control. Higher therefore signals a response far below the control. As for `O=C(NCc1ccc(Br)cc1)C(=O)c1c[nH]c2ccc([N+](=O)[O-])cc12`, the inhibition in the assay filed under Bos taurus is 31%.

Compound `CC(C)(C)NC(=O)C(=O)c1c[nH]c2ccccc12` had an inhibition in the assay filed under Bos taurus of 7%.

Regarding `CC(C)CNC(=O)C(=O)c1c[nH]c2ccc([N+](=O)[O-])cc12`, the inhibition in the assay listed under Bos taurus stood at 5%.

Consider `CC(C)CNC(=O)C(=O)c1c[nH]c2ccccc12`, for which the inhibition in the assay filed under Bos taurus turned out to be 43%.

As a reminder, the Ki is the dissociation constant of the complex between target and ligand, obtained from inhibition or displacement. Consider `O=C1CN=C(c2ccccc2Cl)c2cc([N+](=O)[O-])ccc2N1` [CLONAZEPAM], for which the Ki in assay [1] worked out at 0.85 nM.

`CN1C(=O)CN=C(c2ccccc2)c2cc(Cl)ccc21` [DIAZEPAM] gave a Ki in [1] of 10 nM. Moreover, in [2], the Activity amounted to 72%.

As for `CCc1ccc(CNC(=O)C(=O)c2c[nH]c3ccc([N+](=O)[O-])cc23)cc1`, in the assay filed under Bos taurus, the inhibition stood at 42%.

Take `CC#Cc1ccc(CNC(=O)C(=O)c2c[nH]c3ccccc23)cc1`: the values for the Ki in assay [1] and in assay [3] were 3280 nM and 881 nM, respectively. Moreover, the results for the inhibition in assay [4] and in assay [5] were 16% and 13%, respectively.

As to `CCCCCCNC(=O)C(=O)c1c[nH]c2ccc([N+](=O)[O-])cc12`, the inhibition in the assay listed under Bos taurus came to 53%.

With `O=C(NCc1ccc(Br)cc1)C(=O)c1c[nH]c2ccccc12`, the Ki in assay [1] was 93 nM; in [3], 17 nM; in assay [6] it was 81 nM; in assay [7], 1440 nM.

`CC#Cc1ccc(CNC(=O)C(=O)c2c[nH]c3ccc([N+](=O)[O-])cc23)cc1`: the inhibition in the assay filed under Bos taurus worked out at 0%.

Take `CCc1ccc(CNC(=O)C(=O)c2c[nH]c3ccccc23)cc1`: the Ki is 2160 nM in assay [1], 559 nM in assay [3] and 1600 nM in assay [6]. The inhibition in assay [5] is 40%.

On to `CC(C)NC(=O)C(=O)c1c[nH]c2ccccc12`, for which the Ki in assay [1] came out at 2690 nM.

On to `C[Si](C)(C)CC#Cc1ccc(CNC(=O)C(=O)c2c[nH]c3ccc([N+](=O)[O-])cc23)cc1`, for which, in the assay listed under Bos taurus, the inhibition was 0%.

`C[Si](C)(C)CC#Cc1ccc(CNC(=O)C(=O)c2c[nH]c3ccccc23)cc1` had an inhibition in the assay listed under Bos taurus of 3%.

Turning to `CCC(C)NC(=O)C(=O)c1c[nH]c2ccc([N+](=O)[O-])cc12` (stereo unspecified), the affinity in assay [1], expressed as Ki, was 412 nM.

As to `C#Cc1ccc(CNC(=O)C(=O)c2c[nH]c3ccc([N+](=O)[O-])cc23)cc1`, in the assay filed under Bos taurus, the inhibition worked out at 28%.

With `CCC(C)NC(=O)C(=O)c1c[nH]c2ccccc12` (stereo unspecified), the inhibition in the assay filed under Bos taurus is 34%.

As for `O=C(NCc1ccccc1)C(=O)c1c[nH]c2ccc([N+](=O)[O-])cc12`, the inhibitory constant (Ki) turned out to be 117 nM in assay [1] and 65 nM in assay [3]. In addition, the inhibition in [4] amounted to 32%; in [5] it was 44%.

Take `CC(C)NC(=O)C(=O)c1c[nH]c2ccc([N+](=O)[O-])cc12`: the Ki in assay [1] was 57.8 nM; in assay [3], 15 nM; in assay [6], 175 nM; in assay [7] it was 498 nM.

Consider `Cc1ccc(-c2nc3ccc(C)cn3c2CC(=O)N(C)C)cc1`, for which the result in the assay on Mus musculus was Active.

With `Cc1ccc(CNC(=O)C(=O)c2c[nH]c3ccc([N+](=O)[O-])cc23)cc1`, the values for the Ki in assay [1] and in [3] were 88 nM and 31.3 nM, respectively. The inhibition in assay [4] and in assay [5] was 0% each time. The Activity in assay [2] came to 78%. In addition, the result in the assay on Mus musculus was Active.

Consider `CCCCCNC(=O)C(=O)c1c[nH]c2ccccc12`, for which the Ki in [1] was 1480 nM.

In the case of `CCCCNC(=O)C(=O)c1c[nH]c2ccccc12`, the Ki in assay [1] worked out at 3720 nM; in assay [3], 1170 nM. Moreover, the inhibition in assay [4] was determined as 7%; in assay [5], 28%.

Turning to `CCCCNC(=O)C(=O)c1c[nH]c2ccc([N+](=O)[O-])cc12`, the Ki in assay [1] was 110 nM; in [3], 125 nM; in assay [6] it was 553 nM; in assay [7] it was 943 nM.

For `CCCCCCNC(=O)C(=O)c1c[nH]c2ccccc12`, in assay [1], the affinity corresponds to a Ki of 1650 nM.

As to `Cc1ccc(CNC(=O)C(=O)c2c[nH]c3ccccc23)cc1`, the Ki in assay [1] came out at 606 nM.

The compound `CC(C)(C)NC(=O)C(=O)c1c[nH]c2ccc([N+](=O)[O-])cc12` returned a Ki in [1] of 2800 nM.

For `C#Cc1ccc(CNC(=O)C(=O)c2c[nH]c3ccccc23)cc1`, the inhibition constant (Ki) in assay [1] was 164 nM; in assay [3], 250 nM; in assay [6] it was 414 nM; in assay [7] it was 1150 nM.

Compound `CCCCCNC(=O)C(=O)c1c[nH]c2ccc([N+](=O)[O-])cc12` returned a Ki in assay [1] of 4100 nM.

Turning to `O=C(NCc1ccccc1)C(=O)c1c[nH]c2ccccc12`, the Ki in [1] stood at 120 nM; in assay [3] it was 346 nM. In addition, the inhibition was 39% in assay [4] and 46% in assay [5].

In turn, `C[Si](C)(C)C#Cc1ccc(CNC(=O)C(=O)c2c[nH]c3ccccc23)cc1` yielded an inhibition in the assay listed under Bos taurus of 29%.

Compound `C[Si](C)(C)C#Cc1ccc(CNC(=O)C(=O)c2c[nH]c3ccc([N+](=O)[O-])cc23)cc1` displayed an inhibition in the assay filed under Bos taurus of 21%.

Source of the values: ChEMBL document CHEMBL1142972, “Novel N-substituted indol-3-ylglyoxylamides probing the LDi and L1/L2 lipophilic regions of the benzodiazepine receptor site in search for subtype-selective ligands” (J Med Chem, 2007).
